ChEMBL document CHEMBL3352765, “Synthesis and evaluation of the cytotoxic activity of 1,2-furanonaphthoquinones tethered to 1,2,3-1H-triazoles in myeloid and lymphoid leukemia cell lines” (Eur J Med Chem, 2014)
Where a name gives a salt, the structure may show the parent alone.

Legend:
[1] = test system: CCRF-CEM; test: Cytotoxicity against human CCRF-CEM cells after 48 hrs by Alamar blue assay; assay type: functional, cell-based
Method in brief: (§1)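 Cells seeded at 2.5 × 10⁴/well and exposed to compounds for 48 h in total. AlamarBlue was added before the end of the 48 h (CCRF-CEM 2 h, MOLT-4 6 h). Resorufin fluorescence was read at ex 560/em 590 nm. Triplicate wells at six or seven concentrations. Controls were cells with medium and up to 1% DMSO. IC50 is the concentration killing 50% of cells.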

[2] = test system: K562; test: Cytotoxicity against human K562 cells after 48 hrs by Alamar blue assay; assay type: functional, cell-based; conditions: K562, 48 h
Method in brief: (§2)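 Cells were seeded and exposed to compounds for 48 h in total: K562 at 2.5 × 10⁴/well, KG1 at 5.0 × 10⁴/well. AlamarBlue was added 4 h (K562) or 6 h (KG1) before the end. Fluorescence was read at ex 560/em 590 nm. Triplicate wells at six or seven concentrations. Vehicle controls contained up to 1% DMSO and defined 100% survival. Readout was IC50.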

[3] = Induction of hemolysis in lamb blood erythrocytes at 1000 uM incubated for 10 mins by microplate reader method; assay type: cell-based, Ovis aries, Erythrocyte; conditions: sheep, read-out: Activity
Method in brief: (§3)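 Fresh lamb erythrocytes were collected by centrifugation at 1500 rpm for 15 min and washed three times in PBS with 10 mM glucose, pH 7.4. They were used at 4 × 10⁸/well in triplicate, with compounds at a final 1000 µM and retests at 200 µM. After centrifugation at 13,000 rpm for 15 min, supernatant absorbance was read at 540 nm. Results are given as % of complete hemolysis from water osmotic shock.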

[4] = test system: MOLT-4; test: Cytotoxicity against human MOLT4 cells after 48 hrs by Alamar blue assay; assay type: functional, cell-based; conditions: MOLT-4, 48 h; method in brief: as §1
[5] = test system: PBMC; test: Cytotoxicity against normal human PBMC assessed as reduction in cell viability at 10 times anti-leukemic IC50 after 48 hrs by Alamar blue assay; assay type: cell-based
Method in brief: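 Gradient-isolated donor PBMCs (three donors), 5 × 10⁴/well in RPMI 1640 with 10% inactivated FBS. […] Viability was measured by AlamarBlue with 24 h dye incubation and fluorescence at ex 560/em 590 nm.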

[6] = Cytotoxicity against human KG1 cells after 48 hrs by Alamar blue assay; assay type: functional, cell-based; conditions: KG-1, 48 h; method in brief: as §2
[7] = Induction of hemolysis in lamb blood erythrocytes at 200 uM incubated for 10 mins by microplate reader method; assay type: cell-based, Ovis aries; conditions: sheep, erythrocyte; method in brief: as §3
[8] = test system: PBMC; test: Cytotoxicity against normal human PBMC assessed as reduction in cell viability after 48 hrs by Alamar blue assay; assay type: functional, cell-based
Method in brief: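 PBMCs were isolated from healthy-donor buffy coats by density gradient centrifugation and seeded at 5.0 × 10⁴/well in RPMI 1640 with 10% inactivated FBS. Exposure was 48 h, with AlamarBlue added for the final 24 h. Fluorescence was read at ex 560/em 590 nm. Triplicate wells at six or seven concentrations. IC50 was derived against vehicle controls.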

[9] = test system: PBMC; test: Cytotoxicity against normal human PBMC assessed as reduction in cell viability at 10 uM after 48 hrs by Alamar blue assay; assay type: functional
[10] = Cytotoxicity against human lymphocytes; assay type: cell-based; conditions: Lymphocyte
[11] = test system: V79; test: Cytotoxicity against Chinese hamster V79 cells; assay type: cell-based; conditions: Cricetulus griseus

COc1ccc(-c2cn(C3C4=C(OC3(C)C)c3ccccc3C(=O)C4=O)nn2)cc1 (stereo unspecified)
IC50 [1]: 11.7 µM
IC50 [2]: 9.06 µM
hemolysis at 10 min, 1000 µM [3]: < 5%
IC50 [4]: 34.5 µM
Activity [5]: > 80%
IC50 [6]: 76.2 µM

CC1(C)OC2=C(C(=O)C(=O)c3ccccc32)C1n1cc(C2=CCCCC2)nn1 (stereo unspecified)
IC50 [1]: 12.6 µM
IC50 [2]: 1.11 µM
hemolysis at 10 min, 1000 µM [3]: < 5%
IC50 [4]: 0.28 µM
Activity [5]: > 80%
IC50 [6]: 8.41 µM

CC1(C)OC2=C(C(=O)C(=O)c3ccccc32)C1n1cc(C2CCCCC2)nn1 (stereo unspecified)
IC50 [1]: 1.97 µM
IC50 [2]: 3.8 µM
hemolysis at 10 min, 1000 µM [3]: < 5%
IC50 [4]: 2.13 µM
Activity [5]: Non-toxic
IC50 [6]: 7.62 µM

CCCCCc1ccc(-c2cn(C3C4=C(OC3(C)C)c3ccccc3C(=O)C4=O)nn2)cc1 (stereo unspecified)
IC50 [1]: 13.8 µM
IC50 [2]: 8.03 µM
hemolysis at 10 min, 1000 µM [3]: > 5%
Activity [7]: Non-toxic
IC50 [4]: 2.62 µM
Activity [5]: > 80%
IC50 [6]: 3.92 µM

CCCc1cn(C2C3=C(OC2(C)C)c2ccccc2C(=O)C3=O)nn1 (stereo unspecified)
IC50 [1]: 3.14 µM
IC50 [2]: 60.9 µM
hemolysis at 10 min, 1000 µM [3]: < 5%
IC50 [4]: 1.47 µM
Activity [5]: > 80%
IC50 [6]: 1.55 µM

CCCCc1cn(C2C3=C(OC2(C)C)c2ccccc2C(=O)C3=O)nn1 (stereo unspecified)
IC50 [1]: 3.73 µM
IC50 [2]: 3.78 µM
hemolysis at 10 min, 1000 µM [3]: < 5%
IC50 [4]: 1.92 µM
Activity [5]: > 80%
IC50 [6]: 3.79 µM

CCCCCc1cn(C2C3=C(OC2(C)C)c2ccccc2C(=O)C3=O)nn1 (stereo unspecified)
IC50 [1]: 27.6 µM
IC50 [2]: 2.68 µM
hemolysis at 10 min, 1000 µM [3]: < 5%
IC50 [4]: 2.28 µM
Activity [5]: > 80%
IC50 [6]: 30 µM

CCCCCCc1cn(C2C3=C(OC2(C)C)c2ccccc2C(=O)C3=O)nn1 (stereo unspecified)
IC50 [1]: 7.3 µM
hemolysis at 10 min, 1000 µM [3]: < 5%
IC50 [4]: 2.17 µM
Activity [5]: > 80%
IC50 [6]: 5.58 µM

CCC(C)(O)c1cn(C2C3=C(OC2(C)C)c2ccccc2C(=O)C3=O)nn1 (stereo unspecified)
IC50 [1]: 3.57 µM
IC50 [2]: 1.39 µM
hemolysis at 10 min, 1000 µM [3]: < 5%
IC50 [4]: 1.98 µM
Activity [5]: Non-toxic
IC50 [6]: 5.63 µM

CC(C)CC(C)(O)c1cn(C2C3=C(OC2(C)C)c2ccccc2C(=O)C3=O)nn1 (stereo unspecified)
IC50 [1]: 1.77 µM
IC50 [2]: 1.91 µM
hemolysis at 10 min, 1000 µM [3]: < 5%
IC50 [4]: 1.47 µM
Activity [5]: > 80%
IC50 [6]: 1.32 µM

CC(=O)OCc1cn(C2C3=C(OC2(C)C)c2ccccc2C(=O)C3=O)nn1 (stereo unspecified)
IC50 [1]: 0.31 µM
IC50 [2]: 8.35 µM
hemolysis at 10 min, 1000 µM [3]: < 5%
IC50 [4]: 0.16 µM
Activity [5]: > 80%
IC50 [6]: 9.58 µM

CC1(C)OC2=C(C(=O)C(=O)c3ccccc32)C1n1cc(CCl)nn1 (stereo unspecified)
IC50 [1]: 0.67 µM
IC50 [2]: 1.38 µM
hemolysis at 10 min, 1000 µM [3]: > 5%
Activity [7]: Non-toxic
IC50 [4]: 0.48 µM
Activity [5]: Non-toxic
IC50 [6]: 0.98 µM

CC1(C)OC2=C(C(=O)C(=O)c3ccccc32)C1n1cc(CCCCl)nn1 (stereo unspecified)
IC50 [1]: 0.34 µM
IC50 [2]: 2.07 µM
hemolysis at 10 min, 1000 µM [3]: < 5%
IC50 [8]: > 10 µM
IC50 [4]: 0.05 µM
Activity [5]: > 80%
IC50 [6]: 0.93 µM

CC1(C)OC2=C(C(=O)C(=O)c3ccccc32)C1n1cc(C2(O)CCCCC2)nn1 (stereo unspecified)
IC50 [1]: 2.79 µM
IC50 [2]: 1.53 µM
hemolysis at 10 min, 1000 µM [3]: < 5%
IC50 [4]: 2.58 µM
Activity [5]: > 80%
IC50 [6]: 4.92 µM

CC1(C)OC2=C(C(=O)C(=O)c3ccccc32)C1n1cc(-c2ccccc2)nn1 (stereo unspecified)
IC50 [1]: 1.96 µM
IC50 [2]: 14.4 µM
hemolysis at 10 min, 1000 µM [3]: < 5%
IC50 [4]: 0.75 µM
Activity [5]: Non-toxic
IC50 [6]: 12.8 µM
Activity [9]: 30%

CC(C)(O)c1cn(C2C3=C(OC2(C)C)c2ccccc2C(=O)C3=O)nn1 (stereo unspecified)
IC50 [1]: 1.73 µM
IC50 [2]: 2.43 µM
hemolysis at 10 min, 1000 µM [3]: < 5%
IC50 [4]: 2.16 µM
Activity [5]: > 80%
IC50 [6]: 2 µM

CC1(C)OC2=C(C(=O)C(=O)c3ccccc32)C1n1cc(COC2CCCCO2)nn1 (stereo unspecified)
IC50 [1]: 3.16 µM
IC50 [2]: 1.84 µM
hemolysis at 10 min, 1000 µM [3]: < 5%
IC50 [4]: 2.04 µM
Activity [5]: > 80%
IC50 [6]: 5.63 µM

CC1(C)OC2=C(C(=O)C(=O)c3ccccc32)C1N=[N+]=[N-] (stereo unspecified)
IC50 [1]: 3.18 µM
IC50 [2]: 1.58 µM
IC50 [4]: 3.64 µM
Activity [5]: > 80%
IC50 [6]: 6.06 µM

CC1(C)OC2=C(C(=O)C(=O)c3ccccc32)C1n1cc(CO)nn1 (stereo unspecified)
IC50 [1]: 1.53 µM
IC50 [2]: 1.58 µM
hemolysis at 10 min, 1000 µM [3]: < 5%
IC50 [4]: 1.35 µM
Activity [5]: > 80%
IC50 [6]: 5.33 µM

COc1cccc2c1C(=O)c1c(O)c3c(c(O)c1C2=O)C[C@@](O)(C(=O)CO)C[C@@H]3O[C@H]1C[C@H](N)[C@H](O)[C@H](C)O1 [DOXORUBICIN HYDROCHLORIDE]
IC50 [1]: 0.15 µM
IC50 [4]: 0.07 µM
Activity [5]: > 80%

CC1(C)CC2=C(O1)c1ccccc1C(=O)C2=O [NOR-BETA-LAPACHONE]
IC50 [1]: 15.2 µM
IC50 [2]: 2.28 µM
IC50 [4]: 13.6 µM
Activity [5]: > 80%
IC50 [10]: > 22 µM
IC50 [11]: 13 µM
IC50 [6]: 17.2 µM
